Laboratory results: PMC11621838 (Proceedings of the National Academy of Sciences of the …, 2024)

Assays:
[1] = target: T1, TAS2R5 (Homo sapiens, UniProt Q9NYW4); test: FLOWER microtoroid optical resonator receptor-ligand affinity measurement; assay type: binding
T1 sequence (Q9NYW4 1-299): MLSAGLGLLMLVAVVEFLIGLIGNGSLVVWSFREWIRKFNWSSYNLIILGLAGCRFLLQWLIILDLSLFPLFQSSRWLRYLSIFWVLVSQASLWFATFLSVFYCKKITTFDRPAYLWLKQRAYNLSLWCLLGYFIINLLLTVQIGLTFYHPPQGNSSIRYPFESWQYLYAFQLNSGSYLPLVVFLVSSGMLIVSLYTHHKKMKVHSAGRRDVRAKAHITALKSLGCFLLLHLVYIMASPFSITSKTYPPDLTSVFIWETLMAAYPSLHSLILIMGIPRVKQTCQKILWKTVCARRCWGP
Outline: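 Microtoroid coated with DOPC vesicles (0.5 mg/mL, 1.5 h, 3–4 °C). HEK-293-expressed TAS2R5 was extracted with CellLyticM (1:3) and spun 12,500 rcf, 60 min, 4 °C. The supernatant, diluted 1:6 in DPBS pH 7.4, was incubated with the toroid for 1.5 h. Graded agonist concentrations were perfused with 5-min buffer rinses. Peak wavelength shift per concentration was fit to a Hill binding equation (Bmax, nonspecific, background terms) for KD.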

[2] = target: T1, TAS2R5; assay type: cell-based

## c1cnc2c(c1)ccc1cccnc12 [T5-1, 1,10-phenanthroline]
[1]
  Kd: 13 ± 3.5 µM
[2]; EC50, D9 cells, Fluo-4, [Ca2+]i, mean ± SE of 7 to 10 experiments
  EC50: 23.1 ± 3.99 µM
[2]; [Ca2+]i in D9 cells
  EC50, fold lower than that of T5-14: 3 fold
[2]; cellular assays
  potency class of the agonist: moderate-potency
[2]; log(EMax/EC50), EC50 in Molar
  S.T. (log-transformed signal transduction coefficient): 6.5
